Experimental data: article PMC3751419 (Dalton transactions (Cambridge, England : 2003), 2013)

Legend:
[1] = test system: platinum-resistant colorectal tumours; settings: cited from earlier work
[2] = test system: metastases of solid tumours; settings: cited from earlier work
[3] = test system: cisplatin-resistant ovarian and testicular cancer cell lines; settings: cited from earlier work
[4] = Stability in aqueous media by ESR and 51V NMR spectroscopy; format: physicochemical
In short: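 A 50 mM DMSO stock was diluted to 4.0 mM in DI water (pH 7.19) and kept in subdued light at room temperature. ESR spectra were recorded at room temperature immediately and at 24, 48 and 72 h. 51V NMR spectra of the 4.0 mM solutions were taken at 0, 24, 48 and 72 h and at seven days. Control: 4.0 mM NaVO3, pH 7.19.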

HFF cells = test: Dark and light toxicity with a 740 nm LED lamp, phase contrast images; format: cell-based, human; settings: for light enhancement of cytopathic effect compared to dark toxicity, HFF: 740 nm red light 60 minutes, then 24 hours dark
A431 carcinoma cells = test: as above; format: cell-based, human
[5] = test system: murine embryonic fibroblasts; settings: room-light or red-light exposure; cited from earlier work
fibrosarcoma cells = settings: room-light or red-light exposure; cited from earlier work
[6] = test system: amelanotic malignant melanoma cells; test: Dark and light toxicity with a 60 W tungsten lamp, phase contrast images; format: cell-based, human
In short: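 ATCC amelanotic melanoma line (from a person) grown at 37 °C, 5% CO2 in high-glucose DMEM with 10% FBS, 0.5% pen-strep, 1% glutamine and 1% non-essential amino acids. 10^5 cells/well seeded; after 24 h, medium swapped for test compound at 5 or 20 µM. After 24 h, cells irradiated 30 min with a 60 W tungsten lamp or kept dark. Phase-contrast images at 10x taken 3 h later. Untreated cells served as control.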

[7] = 4.0 mM in water, pH 7.19, room temperature, day seven

Compound: [Cl-].[Cl-].[Cl-].[Cl-].[Ru+3].c1ccc2[nH][nH+]cc2c1.c1ccc2[nH]ncc2c1.c1ccc2[nH]ncc2c1 [KP1019]
- activity against platinum-resistant colorectal tumours [1]: excellent activity

Compound: CS(C)=O.[Cl-].[Cl-].[Cl-].[Cl-].[Ru+3].c1c[nH+]c[nH]1.c1c[nH]cn1 [NAMI-A]
- activity against development and growth of metastases of solid tumours [2]: particularly active

Compound: Cc1ccnc2c1ccc1c(C)ccnc12.Cc1ccnc2c1ccc1c(C)ccnc12.O=S(=O)([O-])[O-].[O]=[V+2] [metvan, bis(4,7-dimethyl-1,10-phenanthroline)sulfatooxovanadium(IV)]
- effectiveness against cisplatin-resistant ovarian and testicular cancer cell lines [3]: highly effective

Compound: [Ru(pbt)2(phen2DTT)VO(sal-L-tryp)]Cl2
- change in intensity of ESR spectra ([4]; 4.0 mM in water, pH 7.19, room temperature, 0, 24, 48, and 72 hours): no decrease in intensity
- vanadium(V) species by 51V NMR [4, 7]: a weak, broad peak at −543 ppm
- vanadium(V) species by 51V NMR ([4]; 4.0 mM in water, pH 7.19, room temperature, up to 72 hours): absence of any vanadium(V) species
- stability in aqueous media (oxidation of vanadium(IV) centre) ([4]; standing at room temperature, pH 7.19): considerable stability
- changes in morphology of HFF cells (HFF cells; 5 μM and 20 μM, dark and light exposure): only minor changes in morphology
- light enhancement of cytopathic effect compared to dark toxicity, HFF (HFF cells): no effect
- changes in cell morphology of A431 cells (A431 carcinoma cells; 5 μM, dark and light exposure): only slight changes in cell morphology
- cytopathic effect on A431 cells (A431 carcinoma cells; 20 μM): anticancer cytopathic effect
- light enhancement of cancer cell death compared to [Ru(pbt)2(tpphz)VO(sal-L-tryp)]Cl2 treated cells (A431 carcinoma cells; 740 nm light, A431): more pronounced light enhancement of cancer cell death
- light enhancement of cytopathic effect compared to dark toxicity, A431 (A431 carcinoma cells; 740 nm red light 60 minutes, then 24 hours dark): light enhanced cytopathic effects

Compound: [Ru(pbt)2(tpphz)VO(sal-L-tryp)]Cl2
- vanadium(V) species by 51V NMR [4, 7]: a weak, broad peak at −543 ppm
- light enhancement of cytopathic effect compared to dark toxicity, HFF (HFF cells): no effect

Compound: sodium diaqua-4,4',4”,4”'tetrasulfophthalocyaninecobaltate(II) [Na4[Co(tspc)(H2O)2]]
- cytotoxic activity [5]: no cytotoxic activity
- cytotoxic activity (fibrosarcoma cells): no cytotoxic activity
- apoptosis of melanoma cells, dark ([6]; 5.0 and 20.0 μM, incubated in the dark one day): do not show significant apoptosis
- impact on melanoma cells under illumination ([6]; 5 or 20 μM, 60 W tungsten lamp 30 minutes): no impact
